ChEMBL document CHEMBL4513216, “Probing the Open Global Health Chemical Diversity Library for Multistage-Active Starting Points for Next-Generation Antimalarials” (ACS Infect Dis, 2020)

Test: Toxicity liver stage against HepG2, at 10uM
Assay type: cell-based
Design: test concentration 10 uM, cell line HepG2-A16-CD81EGFP
Conditions: human, HepG2-A16-CD81EGFP cells; read-out: INHIBITION
How it was run: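 Uninfected HepG2-A16-CD81EGFP cells, 3 × 10^3 per well, 1536-well, plated on prespotted compound at 10 μM final, parasite-free screening media added to match infected plates; puromycin 10 μM positive, DMSO 0.5% negative; run in parallel with 48 h PbLuc assay at 37 °C, 5% CO2; viability by CellTiter-Glo luminescence, normalized to controls.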

`Cc1csc(NCC(=O)c2c[nH]c3ccccc23)n1` gave a cytotoxicity at 10 µM of 22.4%.
With `CS(=O)(=O)NCC1CCCCN1C(=O)c1csc(-c2ccsc2)n1` (stereo not given) the cytotoxicity at 10 µM was -5.89%.
Compound `COc1cccc(-c2nc(C)c(C(=O)N[C@@H](CC(C)C)C(=O)O)s2)c1` has a cytotoxicity at 10 µM of 4.21%.
Compound `O=C(NCC1CCCO1)c1cc(-c2ccc3c(c2)CCO3)n[nH]1` (stereo not given) has a cytotoxicity at 10 µM of -8.13%.
With `CCc1c(C)nc(-n2nc(-c3cccs3)cc2N)[nH]c1=O` the cytotoxicity at 10 µM was -4.47%.
`CN(C)C(CNC(=O)NCCOc1ccccc1)c1ccco1` (stereo not given) showed a cytotoxicity at 10 µM of -6.2%.
`CC(=O)OC1CN(c2nc3c(C(F)(F)F)cccc3s2)C1` showed a cytotoxicity at 10 µM of -5.17%.
For `CN1CCN(C(=O)c2n[nH]c3c2CN(Cc2nccs2)CC3)CC1`, the cytotoxicity at 10 µM was -144%.
`CC1CCc2nc(O)c(C(=O)NCc3ccccn3)cc2C1` (stereo not given) gave a cytotoxicity at 10 µM of -2.99%.
Work on `CC1CCc2nc(O)c(C(=O)NCCc3cccs3)cc2C1` (stereo not given) yielded a cytotoxicity at 10 µM of 0.106%.
`O=c1c2cnc(N3CCCC3)nc2ccn1-c1cccc(F)c1` gave a cytotoxicity at 10 µM of 3.36%.
With `O=C(NCCCO)c1nc(-c2ccc3cc[nH]c3c2)no1` the cytotoxicity at 10 µM was 4.28%.
Compound `Cc1nc2c(Nc3ccc(C#N)cc3)nc(N)nc2n1C` has a cytotoxicity at 10 µM of 1.88%.
Work on `COc1ccc(-c2cc(C3(O)CCCC3)on2)cc1` yielded a cytotoxicity at 10 µM of 2.5%.
Work on `Cc1ccc(NC(=O)c2cccc(N(C)C)c2)nc1` yielded a cytotoxicity at 10 µM of 8.77%.
`CCOCCC(=O)NC(c1noc(C)n1)c1ccccc1F` (stereo not given) showed a cytotoxicity at 10 µM of 0.101%.
In the case of `CSCCC(=O)N1CCN(CC(C)(C)O)CC1`, the cytotoxicity at 10 µM is reported as -5.85%.
`CN1CCc2ccc(NCc3cccs3)cc2C1=O` gave a cytotoxicity at 10 µM of -4.72%.
In the case of `NC(=O)CSc1ccccc1NCc1nc(C2CC2)no1`, the cytotoxicity at 10 µM is reported as 1.12%.
Work on `CN(CCCNC(=O)c1cccc(OCC(N)=O)c1)CC(F)(F)F` yielded a cytotoxicity at 10 µM of -10.4%.
In the case of `Cn1cc(N2CCCC(Nc3ccc4c(c3)NC(=O)CC4)C2=O)cn1` (stereo not given), the cytotoxicity at 10 µM is reported as -1.61%.
In the case of `O=C(c1ccc(NCc2ccco2)nc1)N1CCc2ccccc21`, the cytotoxicity at 10 µM is reported as -4.6%.
In the case of `CC(C)(C)n1ncc2c(=O)[nH]c(N3CCN(CCO)CC3)nc21`, the cytotoxicity at 10 µM is reported as -13.3%.
In the case of `CC(C)C(O)CNC(=O)Nc1cccc(-c2nccs2)c1` (stereo not given), the cytotoxicity at 10 µM is reported as -5.5%.
`CCOCCOC(C)C(=O)Nc1ccc2[nH]c(C)cc2c1` (stereo not given) gave a cytotoxicity at 10 µM of 5.35%.
Compound `O=C(Nc1cnn(-c2ccccc2Cl)c1)N[C@@H]1C=C[C@H](CO)C1` has a cytotoxicity at 10 µM of 0.836%.
Compound `Cn1c(C2CC2)nc2cc(NC(=O)C3(O)CCCC3)ccc21` has a cytotoxicity at 10 µM of 2.84%.
In the case of `NC(=O)CC1CCN(C(=O)c2csc(-c3ccccc3F)n2)CC1`, the cytotoxicity at 10 µM is reported as -1.29%.
Compound `COCCN1CCN(CC(O)c2cc(OC)ccc2OC)CC1` (stereo not given) has a cytotoxicity at 10 µM of 3%.
`N#Cc1ccc(N2CCCC2Cn2cncn2)nc1` (stereo not given) gave a cytotoxicity at 10 µM of 6.05%.
Compound `CS(=O)(=O)NCCNC(=O)NC1(c2ccc(F)cc2)CCCC1` has a cytotoxicity at 10 µM of -1.44%.
With `Cc1ccccc1OCCSc1nnc(CC2CCS(=O)(=O)C2)n1C` (stereo not given) the cytotoxicity at 10 µM was 1.27%.
In the case of `CC1CCN(C(=O)Cn2cc(I)cn2)CC1`, the cytotoxicity at 10 µM is reported as 2.19%.
`CCN1CCC(NC(=O)Cn2cc(C)c3ccccc32)CC1` gave a cytotoxicity at 10 µM of -1.74%.
`Cc1cn(CC(=O)NC2CCC3(CC2)OCCO3)c2ccccc12` gave a cytotoxicity at 10 µM of -1.21%.
In the case of `CN(Cc1ccc(Cl)s1)C(=O)c1ccccc1OCC(N)=O`, the cytotoxicity at 10 µM is reported as -9.2%.
`Cc1cc(NC(=O)NCCc2ccc3c(c2)OCCO3)n(C)n1` gave a cytotoxicity at 10 µM of -0.838%.
In the case of `Cc1cc(N(C)C)nc(N2CCN(Cc3nccn3C)CC2)n1`, the cytotoxicity at 10 µM is reported as -4.05%.
Compound `COC(=O)c1ccc(N2CCC(C(O)c3ccccc3)CC2)nn1` (stereo not given) has a cytotoxicity at 10 µM of 1.68%.
`Cn1cccc(NC(=O)COc2ccc(Br)cc2)c1=O` showed a cytotoxicity at 10 µM of 8.35%.
For `CC(C)C(=O)NCCCNC(=O)Nc1cc(-c2ccccc2)ns1`, the cytotoxicity at 10 µM was 20.3%.
`CCC(C)(C)C(=O)N1CCN(C2=NCC(C)S2)CC1` (stereo not given) showed a cytotoxicity at 10 µM of -144%.
With `CC(C)C(C)N(C(=O)c1cc2c([nH]c1=O)CCCC2=O)C1CC1` (stereo not given) the cytotoxicity at 10 µM was -3.45%.
In the case of `CC(=O)N(C)CCc1nc(-c2cc(C(N)=O)co2)cs1`, the cytotoxicity at 10 µM is reported as -4.99%.
Work on `Cc1ccc(OCC(O)COC2CCOCC2)c(Br)c1` (stereo not given) yielded a cytotoxicity at 10 µM of -4.66%.
Work on `Cc1ccc(-c2nn3c(nc2=O)-c2ccccc2NC3C(=O)O)cc1C` (stereo not given) yielded a cytotoxicity at 10 µM of 19.3%.
`O=C(N1CCC(O)(C(F)(F)F)C1)C1(c2cccc(Cl)c2)CC1` (stereo not given) showed a cytotoxicity at 10 µM of -2.72%.
In the case of `CC(Cn1cccn1)NCc1csc(-c2ccccc2)n1` (stereo not given), the cytotoxicity at 10 µM is reported as -13.4%.
With `Cc1ccsc1[C@@H]1CCN(C(=O)CCCn2cncn2)C[C@H]1O` the cytotoxicity at 10 µM was -6.91%.
For `CCc1nc(N2CCC3(CC2)CC(=O)N(Cc2ccc(Cl)cc2)C3)no1`, the cytotoxicity at 10 µM was 4.48%.
With `Cc1nccc(-c2ccccc2)c1C(=O)N1CC[C@](C)(O)C(C)(C)C1` the cytotoxicity at 10 µM was -3.45%.
Work on `CC(C)c1nnc(N2C[C@@H](CN(C)CCO)[C@@H](CO)C2)s1` yielded a cytotoxicity at 10 µM of -2.48%.
`Cc1nn2cc(CCNC(=O)c3cc(C(C)C)no3)nc2s1` showed a cytotoxicity at 10 µM of -4.8%.
Work on `CCCc1nnc(N(C)CC2CCN(CC(C)C)CC2)o1` yielded a cytotoxicity at 10 µM of 6.05%.
For `Cc1ncsc1CCC(=O)N1CCN(CCn2cncn2)CC1`, the cytotoxicity at 10 µM was 3.21%.
